# NR2E3 ag-1: inhibitors of NR2E3-RetCOR corepressor binding, primary screen, NR2E3 agonist project, biochemical, TR-FRET, GST-NR2E3, biotin-RetCOR; Photoreceptor-specific nuclear receptor (Homo sapiens), Q9Y5X4; 1536-well; inhibition of corepressor binding, % at 4.78 µM; actives 0.12% (n = 320,000);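 active = percent inhibition above the cutoff of mean plus 3 SD of all tested compounds, set per screening campaign, cut at about 20% in these data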;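 also: 0% = DMSO wells and 100% = biotin wells as full block of FRET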
# Target sequence (Q9Y5X4 whole entry, looked up): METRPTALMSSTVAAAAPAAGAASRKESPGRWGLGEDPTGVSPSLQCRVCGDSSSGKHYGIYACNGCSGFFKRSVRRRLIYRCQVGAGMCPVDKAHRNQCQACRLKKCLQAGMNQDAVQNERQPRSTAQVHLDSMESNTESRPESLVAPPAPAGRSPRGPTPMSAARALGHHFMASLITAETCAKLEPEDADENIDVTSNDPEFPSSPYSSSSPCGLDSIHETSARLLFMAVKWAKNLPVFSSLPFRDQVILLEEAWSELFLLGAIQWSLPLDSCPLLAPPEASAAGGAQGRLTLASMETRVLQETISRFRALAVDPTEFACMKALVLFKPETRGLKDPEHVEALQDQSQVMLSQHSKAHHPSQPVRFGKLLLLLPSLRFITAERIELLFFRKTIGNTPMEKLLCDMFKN
#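 Test system: GST-NR2E3 and biotin-RetCOR proteins | Quantity: 1.35 nM GST-tagged NR2E3 final | Medium: Tris pH 7.5 | Also added: 7 nM biotin-RetCOR | Dosing: Compound at 4.8 µM, single dose | Timing: 5 h at 4 °C | Detection: Time-resolved FRET | Read-out basis: Percent inhibition | Benchmarks: Biotin wells as high control, 0.6% DMSO wells as low control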
# NR2E3 ag-2: NR2E3 agonists in two-hybrid cells, primary screen, cell-based, luminescence, CHO-S, Gal4-NCOR/VP16-NR2E3; AID 602229, 2012; actives 0.35% (n = 360,000); Photoreceptor-specific nuclear receptor (Homo sapiens), Q9Y5X4; luciferase; inhibition of corepressor binding, % at 3.98 µM;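 active = inhibition above the mean of all tested compounds plus 3 SD, cut at about 70% in these data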;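 also: 0% = DMSO with NR2E3 transfected cells and 100% = cells lacking NR2E3 construct; higher means lower luciferase signal from less NR2E3 corepressor binding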
# TROY NFkB inh: inhibitors of TROY-driven NF-kB signaling, primary screen, Q293 LMP1-TROYcd cells, NF-kB luciferase, uHTS. Q293 LMP1-TROYcd NF-kB luciferase reporter, 4 h. inhibition, % at 10 µM. actives 0.98% (n = 360,000);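 active = compounds whose plate-normalised and pattern-corrected inhibition of the luciferase reporter signal at the single screening dose is 50% or more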
# EBV LMP1 NFkB: EBV LMP1-driven NF-kappaB luciferase reporter inhibitors, primary screen, cell-based, luminescence, single point | inhibition, % at 12.5 µM | actives 0.69% (n = 350,000) | LMP1-induced NF-kappaB luciferase reporter cells; in the data active = inhibition above about 41%; inconclusive = no clear call, values can overlap the other calls;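 also: 0% = neutral control wells and 100% = reference inhibitor control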
# HIF activator: HIF pathway transcriptional activators, primary screen, cell-based, U2OS HRE-luciferase, luminescence; activation, % at 7.5 µM (by protocol); actives 0.32% (n = 300,000); U2OS HRE-luciferase reporter; normalized: DMSO 0%, desferrioxamine 100%; AID 1910, 2009;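 active = mean activation of at least 10% of the iron chelator positive control signal, with at least half of replicates also reaching 10%; inconclusive = mean and replicate majority disagree about reaching 10%; inactive = mean and most replicates under 10%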
# Numbers without * were called inactive; ? = inconclusive; · = no result given; ! = a repeat was not active. Only some compounds are listed: those with a hit (about 2% of all), similar ones and a draw of the others.
SMILES,NR2E3 ag-1,NR2E3 ag-2,TROY NFkB inh,EBV LMP1 NFkB,HIF activator
NC(=O)COC(=O)c1c2c(nc3ccccc13)CCCCC2,1.0,-18.4,54.8*,-1.1,-0.2
COC(=O)c1ccc(CSc2nc3c(c(=O)n2-c2ccc(F)cc2)SCC3)o1,-0.8,-8.1,0.3,4.0,10.5*
CC(C)CC(NC(=O)c1ccccc1NC(=O)c1ccccc1)C(=O)O (configuration not stated),-1.9,23.1,17.1,-7.7,369.3*
CC(=O)c1c(C)[nH]c(C(=O)OCc2csc(CC(=O)Nc3ccccc3C)n2)c1C,·,43.1,35.0,4.1,·
Cc1ccc(COC(=O)NCc2cccnc2)cc1,0.4,-39.5,-2.5,-12.2,-2.4
CCN1CCN(Cc2ccc(NC(=O)Nc3ccccc3)cc2)CC1,-0.9,-69.1,53.3*,12.6,·
Oc1ccc(/C=N/Nc2nccnc2Cl)c(O)c1,1.5,-133.0,-49.0,33.3,2.2
CC1=NOC(=O)/C1=C\c1ccc(-c2cccc(Cl)c2)o1,-1.0,-13.0,56.6*,-5.5,0.2
O=C(/C=C/c1ccccc1)N1CCN(CC(O)COc2ccccc2)CC1 (configuration not stated),-0.7,-8.2,53.9*,-1.4,-0.2
O=c1[nH]cnc(O)c1C1C=CC=CC=C1,·,14.6,-8.1,0.1,·
O=C(NCC(=O)N1CC(O)CC1C(=O)N1CC(O)CC1C(=O)OCc1ccccc1)OCc1ccccc1 (configuration not stated),1.7,-14.8,9.5,2.2,0.1
COc1ccc(OCC(=O)NC2CC(C)(C)NC(C)(C)C2)cc1,-1.4,-12.6,63.1*,6.5,·
CCOC(=O)c1ccc(-c2c(-c3ccccc3OC)sc3ccc(OC)cc23)cc1F,·,-1.5,53.2*,8.2,·
O=C(c1cc(COc2ccc(F)cc2Cl)on1)N1CCN(C2CCCC2)CC1,-3.4,9.0,-6.3,-3.0,0.7
COC(=O)c1ccc(CSc2ncnc3c2nnn3-c2ccc(F)cc2)o1,0.5,-22.0,55.3*,-2.7,-0.2
O=C(NCCCN1CCOCC1)c1ccc2c(c1)N(Cc1c(F)cccc1Cl)C(=O)CS2,0.7,-3.5,-6.3,-0.2,-0.1
COc1ccc(/C=C/c2nc3ccccc3c(=O)o2)cc1,-0.1,45.3,82.6*,50.7*,-6.3
CCCc1ccc(-c2cc(C(=O)NN3CCOCC3)c3ccccc3n2)cc1,1.5,-66.0,-52.4,-15.3,2.0
CCCCN(C(=O)CC1CCCC1)c1c(N)n(Cc2ccccc2)c(=O)[nH]c1=O,·,-0.9,-10.3,3.1,·
CCOC(=O)CC1(NC(=O)c2cc(COc3c(F)cccc3F)on2)CCCCC1,-1.6,-8.3,-14.1,0.9,-0.4
COc1ccc(C(=O)N=c2nc3ccccn3s2)cc1,2.2,-130.7,78.5*,64.2*,1.7
COc1ccc2[nH]c(C)c(CCN3C(=O)OC(C)(C)C3(C)O)c2c1 (configuration not stated),2.2,-7.3,-5.3,90.1*,-0.1
Oc1ccc(Cl)c2cccnc12,·,-15.3,1.4,5.5,·
CCC(C(=O)NCc1ccco1)N(C(=O)CNS(=O)(=O)c1ccc(F)cc1)c1ccccc1F (configuration not stated),5.1,4.2,-6.1,-4.9,0.4
COCCn1c(SCC(=O)NCc2ccco2)nnc1-c1c[nH]c2ccccc12,3.5,-17.4,-1.6,72.6*,-0.1
SMILES,NR2E3 ag-1,NR2E3 ag-2,TROY NFkB inh,EBV LMP1 NFkB,HIF activator
COc1ccc(C(=O)/C=C2\Sc3ccccc3N2C)cc1,-2.4,-152.5,-25.3,-68.7,2.6
O=C(CSc1nc2ccccc2c(=O)n1CCCN1CCOCC1)Nc1ccc(Br)cc1,·,-10.5,-12.3,49.2*,·
O=C(O)c1cc(/C=C/c2ccc(N3CCOCC3)c([N+](=O)[O-])c2)nc2ccccc12,-2.5,-28.6,-41.6,16.5,-0.8
Cc1cc(C(=O)COC(=O)c2ccc(Cl)c(S(N)(=O)=O)c2)c(C)n1CC1CCCO1 (configuration not stated),-3.8,38.5,71.9*,-13.2,-0.4
O=C(CSc1nc2ccccc2[nH]1)NCc1ccc2c(c1)OCO2,-0.5,-11.7,7.0,-5.0,·
O=C1CC(N2CCCCCC2)C(=O)N1c1ccc2c(c1)OCO2 (configuration not stated),2.2,-17.9,-6.9,-13.5,-0.4
CCOc1cc(/C=N/NC(=O)c2ccc(CN3CCOCC3)cc2)ccc1OCc1ccccc1,-1.6,-5.5,51.3*,-12.9,0.2
Nc1ccc(C(=O)N/N=C\c2ccc(OC(=O)c3ccccc3Cl)cc2)cc1,1.2,-6.8,11.8,-11.7,-1.5
Cc1cc(=O)oc2cc(OCC(=O)c3ccccc3)ccc12,1.6,-25.6,-7.1,7.8,-0.1
O=C(O)c1c2c(nc3ccccc13)/C(=C/c1ccc(O)cc1)CC2,1.5,-87.1,50.7*,53.1*,-4.5
NC(=O)c1cc(S(=O)(=O)N2CCc3ccccc3C2)cs1,1.7,-0.1,-9.4,-2.7,-5.7
CCOC(=O)c1cccc(NC(=O)/C=C/c2ccc([N+](=O)[O-])cc2)c1,-2.0,-44.5,56.6*,15.6,0.3
COc1ccccc1NS(=O)(=O)c1cccc(C(=O)OCC(=O)NC2CC2)c1,-0.4,11.8,14.5,3.9,-0.4
Cc1ccc(C(C)C)c(OCC(=O)c2c(O)c3ccccc3oc2=O)c1,8.7,5.5,51.2*,10.1,-0.1
Cc1nn(-c2ccccc2)c(N2CCCC2)c1/C=N/NC(=O)c1cc2ccccc2cc1O,1.4,-34.7,9.7,4.9,0.4
COc1ccccc1N1CCN(Cc2cc(Br)c(O)c3ncccc23)CC1,0.3,-4.1,28.7,17.4,12.5*
CCc1ccc(-c2cc(C(=O)Nn3cnnc3)c3ccccc3n2)cc1,4.8,-138.0,-2.1,76.8*,-1.6
CC(CCN1CCC(CN2C(=O)C(=O)NC[C@@H]2Cc2ccccc2)CC1)c1ccccc1 (some centres not stated),·,-22.4,0.0,1.8,·
O=C(O)c1ccc(C=C(c2nc3ccccc3s2)c2nc3ccccc3s2)cc1,-0.2,27.1,0.2,6.1,0.0
CC(=O)c1cccc(NC(=O)Nc2ccc3c(c2)N(C)C(=O)CS3)c1,-2.3,-18.5,67.9*,10.7,1.1
Cc1ccccc1-n1nnnc1SCC(=O)NCC1(N2CCOCC2)CCCCC1,-1.5,-10.2,4.9,-6.3,·
N/C(=N\OC(=O)COc1ccc(Br)cc1)c1cccc([N+](=O)[O-])c1,3.4,-11.5,-6.8,-2.2,0.5
O=C1CC(NNc2nc3ccccc3s2)C(=O)N1c1ccc(F)cc1 (configuration not stated),-1.5,-13.7,69.4*,-18.0,0.9
